SR-BI HDL uptake: inhibitors of SR-BI mediated HDL lipid uptake, primary screen, ldlA[mSR-BI] cells, fluorescence, single point; Scavenger receptor class B member 1 (Mus musculus), Q61009; ldlA[mSR-BI] CHO cells, DiI-HDL uptake fluorescence, 3 h; inhibition, % at 12.5 µM; actives 0.96% (n = 320,000); AID 488896, 2010;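 active means mean replicate inhibition of at least 70% and a set share of replicates each scoring 70 or more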;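 further: 0% = median of neutral control wells and 100% = median of positive control wells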
ANO1 activ: TMEM16A chloride channel activators or potentiators, primary screen, cell-based, HTS | Anoctamin-1 (Mus musculus), Q8BHY3 | HEK293 TMEM16A/YFP-H148Q/I152L, iodide quench fluorescence; stronger effect = lower value | B-score at 10 µM | actives 0.3% (n = 340,000) | AID 623877, 2012;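 active means fluorescence-ratio B-score plate-corrected deviation score at least 3 library SD below zero, with starting fluorescence score within 5 deviations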;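 further: channel opened by trigger with iodide after compound preincubation; score built on the fluorescence ratio of max minus min over baseline; more negative score means more quench and so TMEM16A activation or potentiation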
SR-BI DiI-HDL act: activators of SR-BI mediated DiI-HDL uptake, primary screen, ldlA[mSR-BI] CHO cells, DiI fluorescence; 3 h; 100 = double the neutral-control signal; activation, % at 12.5 µM; actives 0.096% (n = 320,000); AID 504775, 2011;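 active means mean replicate activation of at least 60% and every replicate at or above 60%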;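 further: 0% = median plate neutral-control signal and 100% = twice that signal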
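Material: SR-BI-overexpressing, LDLR-lacking CHO cells; schedule: compound exposure 3 h, 37 °C; reagent: DiI-labelled HDL at 10 µg/mL final; technique: bottom-read fluorescence, 550/595 nm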
Kir21 block: inhibitors of mouse Kir2.1 inward-rectifier potassium channel; Inward rectifier potassium channel 2 (Mus musculus), P35561; AID 1672, 2009; B-score at 10 µM; actives 0.85% (n = 310,000); HEK293-Kir2.1, FluxOR thallium flux fluorescence; stronger effect = lower value;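 active means fluorescence ratio B-score at or below minus 3 SD of library scores, with starting-brightness B-score within 2 SD, cut at about -4.2 in these data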;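 further: channel flux triggered by added potassium and thallium sulfate stimulus; B-score of peak minus minimum fluorescence over baseline after thallium stimulus; more negative B-score means stronger Kir2.1 block with less thallium influx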
Target sequence (P35561 whole entry, looked up): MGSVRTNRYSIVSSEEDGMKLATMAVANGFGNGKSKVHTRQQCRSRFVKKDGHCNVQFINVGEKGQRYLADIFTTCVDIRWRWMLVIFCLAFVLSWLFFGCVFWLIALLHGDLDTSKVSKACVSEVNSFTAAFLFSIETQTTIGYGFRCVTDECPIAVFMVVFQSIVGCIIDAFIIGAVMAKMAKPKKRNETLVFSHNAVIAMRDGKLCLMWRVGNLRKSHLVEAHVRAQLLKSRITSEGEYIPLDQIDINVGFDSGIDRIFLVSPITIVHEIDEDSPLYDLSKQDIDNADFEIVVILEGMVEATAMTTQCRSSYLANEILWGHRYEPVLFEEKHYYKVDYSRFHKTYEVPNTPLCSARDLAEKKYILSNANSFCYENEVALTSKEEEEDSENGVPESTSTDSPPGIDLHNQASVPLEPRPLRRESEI
FID counter: compounds displacing fluorescent DNA intercalator, primary screen, artefact control for HCV NS3 helicase inhibitor project, biochemical, FID fluorescence. DNA fluorescent intercalator displacement. inhibition, % at 7.9 µM. actives 0.17% (n = 290,000); in the data active means inhibition above about 37%;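 further: 0% = vehicle and 100% = reference compound; higher means more ethidium bromide displaced from hairpin DNA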
ANO1 block: TMEM16A chloride channel inhibitors, primary screen, cell-based, HTS; normalized B-score (activity score, 25-100; higher = stronger inhibition) at 10 µM; actives 1.2% (n = 310,000); HEK293 TMEM16A/YFP iodide influx fluorescence, ionomycin; Anoctamin-1 (Mus musculus), Q8BHY3;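 active means ratio plate-corrected score three or more library SD toward inhibition, starting fluorescence score within five deviations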;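 further: score derived from kinetic fluorescence span divided by baseline fluorescence per well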
The depositor's hits bear a star; i = inactive; x = no result shown. Only some compounds are listed: those with a hit (about 3% of all), similar ones and a draw of the others.

SMILES	SR-BI HDL uptake	ANO1 activ	SR-BI DiI-HDL act	Kir21 block	FID counter	ANO1 block
O=C(Nc1ccc(N2CCCC2)c(Cl)c1)c1ccc([N+](=O)[O-])cc1	75*	i	-75	0.05	10	i
CC1CCCN(C(=O)C2CCN(S(=O)(=O)c3cccs3)CC2)C1 (configuration not stated)	8	i	-8	x	x	x
COc1cccc(CNCc2ccc(OC)c3ccccc23)c1OC	47	i	-47	-1.1	15	i
Cc1ccc(S(=O)(=O)NCC(=O)OCC(=O)N(C)C2CCS(=O)(=O)C2)cc1 (configuration not stated)	-26	i	26	-0.68	x	i
CN1CCN(CC(=O)Nc2ccccc2Oc2ccccc2)CC1	3	i	-3	-1.4	4	i
NC1(N)OC(CN2C(=O)c3ccccc3C2=O)CS1 (configuration not stated)	6	i	-6	2.1	-5	100*
CC(C)C(=O)Nc1ccc(C(=O)Nc2ccc(Br)cc2F)cc1	23	i	-23	0.77	-10	i
O=C(CN1C(=O)NC2(CCCC2)C1=O)NNC(=O)c1ccccc1	-29	i	29	1.5	x	i
CCOC(=O)C(C)On1c(-c2cccc(Cl)c2)nc2ccc([N+](=O)[O-])cc21 (configuration not stated)	22	i	-22	1.3	12	100*
CCOC(=O)C1CCN(S(=O)(=O)c2ccc(CNC(=O)c3ccccc3)s2)CC1	-17	i	17	-0.26	-20	i
OC(COc1ccccc1F)CN1CCC(Cc2ccccc2)CC1 (configuration not stated)	-11	i	11	-1	8	i
C/C=C(/C)C(=O)OC1CC(C)(C)C[C@H]2C3=CC[C@@H]4[C@@]5(C)CCC(O[C@@H]6O[C@@H](C(=O)O)[C@@H](O)C(O[C@@H]7OC[C@H](O)[C@@H](O)[C@@H]7O[C@@H]7OC(CO)C(O)[C@@H](O)[C@@H]7O)C6O[C@@H]6OC(CO)C(O)C(O)C6O)[C@@](C)(CO)[C@@H]5CC[C@]4(C)[C@]3(C)CC(O)[C@@]12CO (some centres not stated)	-4	-37*	4	x	x	x
CC1(C)Cc2c(sc(NC(=O)c3ccc(C(=O)c4ccccc4)cc3)c2C(N)=O)C(C)(C)N1	-35	i	35	0.31	37*	i
O=C(OCc1nnc(-c2ccc(Cl)cc2)o1)c1ccncc1	-6	i	6	-1.2	-15	i
O=C1C=CC(=O)N1CCNc1ncc(C(F)(F)F)cc1Cl	11	i	-11	-5.7*	-2	x
Cc1ccc2nc(N3C(=O)C(O)=C(C(=O)c4ccco4)C3c3ccc(O)cc3)sc2c1 (configuration not stated)	-8	i	8	0.09	-23	25*
C/C(N)=C(/C#N)C(=O)COC(=O)c1ccccc1O	9	i	-9	-1.8	-1	i
COc1cc2c(C#CCCCO)c(-c3ccc(C#N)cc3)oc(=O)c2cc1OC	11	i	-11	x	x	x
COC(=O)c1cn(C(=O)/C=C/c2ccc(OC)c(OC)c2)c2ccccc12	93*	i	-93	0.08	-5	i
COc1ccc(C[C@H]2CN3C(=NC[C@@H]3Cc3ccccc3)N2CCNC(=O)CCC2CCCCC2)cc1	-11	i	11	-11*	17	i
CC1=NOC(=O)/C1=C\c1ccc(-c2ccc(Cl)cc2Cl)o1	129*	-6.6*	-129	2.7	3	x
Cc1ccccc1CSc1nnc(-c2cccs2)n1Cc1ccco1	25	i	-25	-1.3	-33	i
C=CCOc1ccc2cccc(/C=N/NC(=O)c3cc4cc([N+](=O)[O-])ccc4s3)c2c1	77*	i	-77	0.32	0	i
Cc1ccc(-c2cc(C(=O)N/N=C/c3c(C)nn(C)c3C)c3ccccc3n2)cc1C	86*	i	-86	-0.66	-16	i
Cc1ccc(S(=O)(=O)Cc2ccc(C(=O)N3CCN(c4ccccn4)CC3)o2)cc1	29	i	-29	0.36	-31	i
SMILES	SR-BI HDL uptake	ANO1 activ	SR-BI DiI-HDL act	Kir21 block	FID counter	ANO1 block
O=c1c2c3nc4ccccc4nc3n(Cc3ccccc3)c2ncn1Cc1ccco1	59	i	-59	x	-34	x
CCOc1ccc(C(=O)COC(=O)c2cc([N+](=O)[O-])ccc2N2CCOCC2)cc1	79*	i	-79	-0.57	x	i
C=CC(C)(C)c1c(O)c(CC=C(C)C)c(O)c2c(=O)c3ccc(O)c(O)c3oc12	123*	i	-123	1.6	x	100*
Cc1ccc2c(c1)c1c3n2CCN(CC(O)CNC(C)C)C3CCC1 (configuration not stated)	30	i	-30	0.61	45*	i
CC(NCc1ccc(S(N)(=O)=O)cc1)C(=O)Nc1ccc([N+](=O)[O-])cc1Cl (configuration not stated)	17	-24*	-17	-1.6	3	i
S=C(NCc1ccccc1)N1CCN(c2ccccc2)CC1	-78	i	78*	-0.04	-8	i
COc1cccc(C2C3=C(N=c4s/c(=C\c5ccccc5O)c(=O)n42)c2ccccc2CC3)c1OC (configuration not stated)	x	x	x	-0.38	-2	i
O=[N+]([O-])c1ccc(S(=O)(=O)Nc2nc(-c3ccccc3)cs2)cc1	-14	i	14	0.91	-17	100*
COc1cc(-c2noc(-c3cccc(Cl)c3)n2)cc(OC)c1OC	76*	i	-76	-0.01	4	i
COc1ccc(N2C(=O)/C(=C/c3ccc([N+](=O)[O-])cc3)C=C2c2ccccc2)cc1	96*	i	-96	-0.13	-1	i
COc1ccc(CCNC(=O)c2cc(=O)c3cc(C)ccc3o2)cc1OC	39	i	-39	1.4	-17	i
CCN(CC)CC(=O)Nc1ccc2c(c1)Nc1ccccc1CC2	82*	i	-82	-5.6*	27	i
CCN(CC)C(=O)n1cnc(-c2ccccc2)c1-c1ccccc1	-4	i	4	-0.83	-28	i
Cc1ccc(C)c(NC(=S)NC(C)C(c2ccccc2)N2CCN(C)CC2)c1 (configuration not stated)	-20	i	20	-2	10	i
Cc1ccc(Nc2c([N+](=O)[O-])cc(C(=O)N3CC(=O)Nc4ccccc43)cc2[N+](=O)[O-])c(C)c1	75*	i	-75	-0.78	-16	i
CC1CCN(C(=O)C(C)Sc2nc(-c3ccccc3)cc(C(F)(F)F)n2)CC1 (configuration not stated)	87*	i	-87	-1	-26	i
